Reference: article PMC5111764 (Journal of Clinical Pharmacology, 2016)
Where two headings read alike, the source gives them in different places.

Experiments:
[1] = type: in vivo; conditions: male, human, plasma, po
Procedure, shortened: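 In an alternating-panel design (panels A and B), each panel had 6 active and 2 placebo subjects. Single oral doses of 0.5–400 mg were given after an overnight fast, with at least 2 weeks of washout. Blood went into K2EDTA and was spun at 1000–1300g, 4–10°C, for 10 min, then stored at –20°C. Plasma was extracted liquid-liquid with a stable-isotope internal standard and assayed by LC/MS/MS with turbo ionspray (range 1.0–1000 ng/mL). Parameters came from individual concentration-time curves at actual sampling times.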

[2] = ref unpublished data; cited from earlier work
active GLP-1 = experiment: Study 2: weighted average augmentation; type: in vivo, human; conditions: healthy subjects (abstract)
Procedure, shortened: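 Once-weekly oral dosing ran days 1, 8 and 15 against placebo. On day 15, standard meals were given at 4 and 10 h post-dose, with the 4-h sample drawn before the meal. Plasma active GLP-1 (7-36 and 7-37 amides) was measured by electrochemiluminescent immunoassay. Capture was with an antibody to amino acid 7, and detection with antibodies to the C-terminal residues 36/37. WAA was taken through 2 h after each meal and analysed by ANOVA versus placebo.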

[3] = Safety and tolerability in healthy subjects; type: in vivo, human; conditions: single and multiple doses
Procedure, shortened: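 Healthy adults got single rising oral doses or 3 once-weekly oral doses, versus placebo. Physical exams, vital signs and 12-lead ECGs (QTc, PR) were done before dosing, after dosing and at the poststudy visit. So were labs (hematology, serum chemistry including transaminases, urinalysis). Glucometer readings were taken often over 24 h after each single dose or the last multiple dose. Adverse experiences were graded for intensity, duration, seriousness, outcome and drug relation.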

plasma DPP-4 activity [4] = molecular target: T1, plasma DPP-4 activity (Homo sapiens, UniProt P27487); experiment: PK/PD Emax model of DPP-4 inhibition vs omarigliptin plasma concentration; type: in vivo
T1 sequence (P27487 39-766): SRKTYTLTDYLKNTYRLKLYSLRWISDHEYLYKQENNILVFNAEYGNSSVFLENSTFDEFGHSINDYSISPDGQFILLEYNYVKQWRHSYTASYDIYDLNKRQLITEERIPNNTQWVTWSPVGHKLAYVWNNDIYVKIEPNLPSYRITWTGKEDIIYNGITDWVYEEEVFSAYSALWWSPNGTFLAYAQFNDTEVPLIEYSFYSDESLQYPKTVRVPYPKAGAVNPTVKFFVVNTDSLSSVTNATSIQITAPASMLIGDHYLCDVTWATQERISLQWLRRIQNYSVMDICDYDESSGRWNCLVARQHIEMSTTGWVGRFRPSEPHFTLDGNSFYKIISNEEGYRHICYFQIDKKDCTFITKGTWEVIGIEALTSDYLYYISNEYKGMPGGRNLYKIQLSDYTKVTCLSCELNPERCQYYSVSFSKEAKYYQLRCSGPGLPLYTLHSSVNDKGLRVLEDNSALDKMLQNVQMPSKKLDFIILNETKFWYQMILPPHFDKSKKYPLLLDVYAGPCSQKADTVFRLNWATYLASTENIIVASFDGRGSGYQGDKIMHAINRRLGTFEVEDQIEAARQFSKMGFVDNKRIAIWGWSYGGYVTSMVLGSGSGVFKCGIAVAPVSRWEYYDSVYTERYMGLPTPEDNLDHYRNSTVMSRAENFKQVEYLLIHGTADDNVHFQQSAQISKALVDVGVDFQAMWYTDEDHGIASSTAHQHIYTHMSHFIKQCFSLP

[5] = rats and dogs; cited from earlier work
[6] = ref unpublished data; cited from earlier work; remark: listed apart in the source
[7] = PK/QTc relationship: linear mixed-effects model of QTcF vs plasma concentration; type: in vivo, human; conditions: Cmax of 10 μM
Procedure, shortened: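 In study 1, single rising oral doses ran from 0.5 to 400 mg under fasting. ECGs came from 5-lead cardiac telemetry and 12-lead recordings, paired with PK sampling. The averaged triplicate QTcF at each time point (dependent) was matched to plasma drug concentration (independent). These were fitted by a linear mixed-effects model with slope and intercept, and the slope was tested against zero. Prolongation was predicted from the fitted slope.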

plasma DPP-4 activity [8] = conditions: lean mice, 0.3 mg/kg dose; cited from earlier work
[9] = Study 1 panel C: effect of a high-fat breakfast on single-dose pharmacokinetics; type: in vivo, human; conditions: single dose 10 mg
Procedure, shortened: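 Panel C had 8 subjects, 6 on 10 mg test compound and 2 on placebo, in a 2-period fixed sequence. Dosing was fasted in period 1 and after a standard high-fat breakfast (55.6 g fat, 55 g carbohydrate, 31.1 g protein) in period 2. Washout was at least 2 weeks. Plasma was assayed by LC/MS/MS (LLOQ 1.0 ng/mL). Log-transformed parameters were compared fed/fasted as GMR with 90% CI.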

plasma DPP-4 activity [10] = molecular target: T1, plasma DPP-4 activity; experiment: Study 1: inhibition of plasma DPP-4 activity after single doses; type: in vivo
Procedure, shortened: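 Healthy subjects got single oral doses of 0.5–400 mg or placebo. Blood went into EDTA tubes and was spun at 1700g for 10 min at 4°C, then stored at –20°C or below. Plasma was incubated with glycyl-prolyl-paranitroanilide, and absorbance increase at 390 nm was read from 4 to 14 min (LOQ 0.6 mOD/min). Inhibition is the % change from the period-1 predose baseline. The 168-h values came from a linear mixed-effects model (treatment fixed, subject random).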

[11] = type: in vivo, human; conditions: for fe, fraction of dose excreted in urine: Day 15, 168-hour collection; for half-life / CL renal: male, human, oral; for half-life: plasma; for CL renal: urine and plasma
Procedure, shortened: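 Serial panels got 10, 25, 50 or 100 mg orally once weekly on days 1, 8 and 15, with 6 active and 2 placebo per panel. Plasma was assayed by LC/MS/MS (LLOQ 1.0 ng/mL). Urine was fortified with 0.2% Tween 20, protein-precipitated and assayed by LC/MS/MS (range 40.0–40,000 ng/mL). Ae is the sum of concentration × volume per interval, fe is Ae/dose and CLr is Ae/AUC. Accumulation is the day 15/day 1 GMR with 90% CI from a log-transformed mixed-effects model.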

**Q.** With CS(=O)(=O)n1cc2c(n1)CN([C@H]1CO[C@H](c3cc(F)ccc3F)[C@@H](N)C1)C2 [omarigliptin] as the compound, how does the Tmax [1] read?
**A.** 0.75 to 4 h

**Q.** And the Cmax ([1]; 0.5 mg)?
**A.** 6.5 nM

**Q.** What about the Tmax ([1]; 0.5 mg) of the same compound?
**A.** 0.75 h

**Q.** What about the AUC(0-inf) ([1]; 1.5 mg) of the same compound?
**A.** 1.7 µM·h

**Q.** What about the Cmax ([1]; 1.5 mg) of the same compound?
**A.** 20.7 nM

**Q.** And the Tmax ([1]; 1.5 mg)?
**A.** 1 h

**Q.** What about the AUC(0-inf) ([1]; 5 mg) of the same compound?
**A.** 5.3 µM·h

**Q.** And the Cmax ([1]; 5 mg)?
**A.** 88.2 nM

**Q.** What about the Tmax ([1]; 5 mg) of the same compound?
**A.** 2 h

**Q.** And the AUC(0-inf) ([1]; 12.5 mg)?
**A.** 12 µM·h

**Q.** And the Cmax ([1]; 12.5 mg)?
**A.** 219 nM

**Q.** What about the Tmax ([1]; 12.5 mg) of the same compound?
**A.** 4 h

**Q.** And the AUC(0-inf) ([1]; 25 mg)?
**A.** 22.5 µM·h

**Q.** What about the Cmax ([1]; 25 mg) of the same compound?
**A.** 484 nM

**Q.** And the Tmax ([1]; 25 mg)?
**A.** 0.75 h

**Q.** What about the AUC(0-inf) ([1]; 50 mg) of the same compound?
**A.** 41.6 µM·h

**Q.** And the Cmax ([1]; 50 mg)?
**A.** 904 nM

**Q.** And the Tmax ([1]; 50 mg)?
**A.** 1.5 h

**Q.** And the AUC(0-inf) ([1]; 100 mg)?
**A.** 86.9 µM·h

**Q.** And the Cmax ([1]; 100 mg)?
**A.** 2210 nM

**Q.** And the Tmax ([1]; 100 mg)?
**A.** 0.75 h

**Q.** And the AUC(0-inf) ([1]; 200 mg)?
**A.** 162 µM·h

**Q.** What about the Cmax ([1]; 200 mg) of the same compound?
**A.** 3850 nM

**Q.** And the Tmax ([1]; 200 mg)?
**A.** 1.5 h

**Q.** What about the AUC(0-inf) ([1]; 400 mg) of the same compound?
**A.** 335 µM·h

**Q.** And the Cmax ([1]; 400 mg)?
**A.** 9290 nM

**Q.** And the Tmax ([1]; 400 mg)?
**A.** 1 h

**Q.** And the permeability [2]?
**A.** high

**Q.** What about the “increase in weighted average postprandial active GLP-1” value (active GLP-1) of the same compound?
**A.** ~2 fold

**Q.** What about the tolerability ([3]; healthy adults) of the same compound?
**A.** generally well tolerated

**Q.** What about the “clinical or laboratory adverse experiences of hypoglycemia” value [3] of the same compound?
**A.** no reports

**Q.** And the “serious clinical or laboratory adverse experiences or discontinuation because of a clinical adverse experience” value [3]?
**A.** No subject

**Q.** And the “Hill slope γ” value (plasma DPP-4 activity [4]; Emax model, single doses, SE 0.03)?
**A.** 1.1

**Q.** What about the Emax (plasma DPP-4 activity [4]; read-out: Emax, maximum inhibition of plasma DPP-4 activity) of the same compound?
**A.** 96.8%

**Q.** And the bioavailability [5]?
**A.** nearly complete

**Q.** And the solubility [6]?
**A.** high

**Q.** And the “margin to the clinical dose of 25 mg” value [7]?
**A.** ~20 fold

**Q.** And the “inhibition of plasma DPP-4 activity” value (plasma DPP-4 activity [8])?
**A.** ~85%

**Q.** And the “difference in overall absorption in the presence and absence of a high-fat breakfast” value [9]?
**A.** No difference

**Q.** What about the “percentage inhibition of DPP-4 activity 168 hours postdose (point estimate)” value (plasma DPP-4 activity [10]; single dose 0.5 mg) of the same compound?
**A.** 32.2%

**Q.** And the “percentage inhibition of DPP-4 activity 168 hours postdose (point estimate)” value (plasma DPP-4 activity [10]; single dose 400 mg)?
**A.** 96.7%

**Q.** What about the “fe, fraction of dose excreted in urine” value ([11]; 10 mg once weekly) of the same compound?
**A.** 70.1 (14.1) %

**Q.** And the “fe, fraction of dose excreted in urine” value ([11]; 25 mg once weekly)?
**A.** 57.5 (15.7) %

**Q.** What about the “fe, fraction of dose excreted in urine” value ([11]; 50 mg once weekly) of the same compound?
**A.** 73.6 (4.3) %

**Q.** What about the “fe, fraction of dose excreted in urine” value ([11]; 100 mg once weekly) of the same compound?
**A.** 72.2 (7.7) %

**Q.** What about the “steady state achieved following the second dosing” value ([11]; all treatments 10 to 100 mg once weekly) of the same compound?
**A.** more than 80%

**Q.** What about the half-life ([11]; 10 mg) of the same compound?
**A.** 83.2 h

**Q.** And the half-life ([11]; 25 mg)?
**A.** 66.7 h

**Q.** And the half-life ([11]; 50 mg)?
**A.** 48.3 h

**Q.** And the half-life ([11]; 100 mg)?
**A.** 41.7 h

**Q.** What about the CL renal [11] of the same compound?
**A.** 26.7 to 35 mL/min

**Q.** And the CL renal ([11]; 10 mg)?
**A.** 33.3 mL/min

**Q.** What about the CL renal ([11]; 25 mg) of the same compound?
**A.** 26.7 mL/min

**Q.** And the CL renal ([11]; 50 mg)?
**A.** 31.7 mL/min

**Q.** What about the CL renal ([11]; 100 mg) of the same compound?
**A.** 35 mL/min
